Test results reported in ChEMBL document CHEMBL6121033, “N-Arylsulfonylated C-Homoaporphines as a New Class of Antiplatelet and Antimicrobial Agents” (ACS Med Chem Lett, 2025).
Converted amounts (≈) assume the structure as drawn. The source made the active and inactive calls. The calls are words filed in the database; no cut-off is given here.

How the values were obtained:
Aspergillus niger [1] = assay: Antifungal activity against Aspergillus niger assessed as inhibition of fungal growth by agar well diffusion method; assay type: functional
Plasma [2] = assay: Antiplatelet aggregation activity in rabbit platelet-rich plasma assessed as inhibition of arachidonic acid-induced platelet aggregation by turbidimetric based Lumi-aggregometry; assay type: functional; settings: Oryctolagus cuniculus
Aspergillus niger [3] = assay: Potency index, ratio of Ketaconazole MIC to test compound MIC for antifungal activity against Aspergillus niger assessed as inhibition of fungal growth by agar well diffusion method; assay type: functional
Escherichia coli = assay: Antibacterial activity against Escherichia coli MTCC 443 assessed as inhibition of bacterial growth incubated for 24 hrs by serial dilution method; assay type: functional
Summary of the method: (§1)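 MIC found by serial dilution, with ampicillin as positive control. Strains were Gram-negative E. coli MTCC 443 and Gram-positive B. subtilis MTCC 10619. A first agar diffusion screen of all compounds and the control was run at a fixed 100 μg/mL.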

Bacillus subtilis = assay: Antibacterial activity against Bacillus subtilis MTCC 10619 assessed as inhibition of bacterial growth incubated for 24 hrs by serial dilution method; assay type: functional; summary of the method: as §1
Trichoderma reesei [4] = assay: Antifungal activity against Trichoderma reesei assessed as inhibition of fungal growth by agar well diffusion method; assay type: functional
Macrophomina phaseolina = assay: Antifungal activity against Macrophomina phaseolina assessed as inhibition of fungal growth by agar well diffusion method; assay type: functional
Trichoderma reesei [5] = assay: Potency index, ratio of Ketaconazole MIC to test compound MIC for antifungal activity against Trichoderma reesei assessed as inhibition of fungal growth by agar well diffusion method; assay type: functional
Plasma [6] = assay: Potency index, ratio of Acetylsalicylic acid IC50 to test compound IC50 for antiplatelet aggregation activity in rabbit platelet-rich plasma assessed as inhibition of arachidonic acid-induced platelet aggregation by turbidimetric aggregometry analysis; assay type: functional, Oryctolagus cuniculus

| MIC (Aspergillus niger [1]) [µg/mL] | IC50 (Plasma [2]) [µg/mL] | MIC (Escherichia coli) [µg/mL] | MIC (Trichoderma reesei [4]) [µg/mL] | MIC (Macrophomina phaseolina) [µg/mL] | MIC (Bacillus subtilis) [µg/mL] | Compound | Ratio (Aspergillus niger [3]) | Activity (Bacillus subtilis) | Activity (Trichoderma reesei [4]) | Activity (Macrophomina phaseolina) | Ratio (Trichoderma reesei [5]) | Activity (Escherichia coli) | Ratio (Plasma [6]) | Ratio IC50 (Plasma [6]) | Activity (Aspergillus niger [1]) |
| --- | --- | --- | --- | --- | --- | --- | --- | --- | --- | --- | --- | --- | --- | --- | --- |
| 50 (≈ 81.1 µM) | 30 (≈ 48.6 µM) | 12.5 (≈ 20.3 µM) | 6.25 (≈ 10.1 µM) | 12.5 (≈ 20.3 µM) |  | COc1cc2c(cc1OC)-c1c(OC)c(OCc3ccccc3)cc3c1C(CC2)N(S(=O)(=O)c1ccc([N+](=O)[O-])cc1)CC3 (stereo not given) |  | inactive |  |  | 1 |  |  |  |  |
| 50 (≈ 92.5 µM) | 30 (≈ 55.5 µM) |  |  | 12.5 (≈ 23.1 µM) |  | COc1cc2c(cc1OC)-c1c(OC)c(OC)cc3c1C(CC2)N(S(=O)(=O)c1ccc([N+](=O)[O-])cc1)CC3 (stereo not given) |  | inactive | inactive |  |  | inactive |  |  |  |
| 25 (≈ 40.5 µM) | 32.7 (≈ 53 µM) | 50 (≈ 81.1 µM) |  | 12.5 (≈ 20.3 µM) | 12.5 (≈ 20.3 µM) | COc1cc2c(cc1OC)-c1c(OCc3ccccc3)c(OC)cc3c1C(CC2)N(S(=O)(=O)c1ccc([N+](=O)[O-])cc1)CC3 (stereo not given) |  |  | inactive |  |  |  |  |  |  |
| 25 (≈ 50.4 µM) | 15 (≈ 30.3 µM) | 12.5 (≈ 25.2 µM) |  |  | 50 (≈ 101 µM) | COc1cc2c(cc1OC)-c1c(OC)c(OC)cc3c1C(CC2)N(S(=O)(=O)c1ccccc1)CC3 (stereo not given) |  |  | inactive | inactive |  |  | ~3 |  |  |
| 25 (≈ 39.1 µM) | 8 (≈ 12.5 µM) | 6.25 (≈ 9.77 µM) | 25 (≈ 39.1 µM) | 12.5 (≈ 19.5 µM) | 25 (≈ 39.1 µM) | COc1cc2c(cc1OC)-c1c(OCc3ccccc3)c(OC)cc3c1C(CC2)N(S(=O)(=O)c1cccc(C(F)(F)F)c1)CC3 (stereo not given) |  |  |  |  |  |  | ~3 |  |  |
| 6.25 (≈ 9.96 µM) | 35 (≈ 55.7 µM) |  | 50 (≈ 79.6 µM) | 25 (≈ 39.8 µM) | 25 (≈ 39.8 µM) | COc1cc2c(cc1OC)-c1c(OC)c(OCc3ccccc3)cc3c1C(CC2)N(S(=O)(=O)c1ccc(C(C)(C)C)cc1)CC3 (stereo not given) |  |  |  |  |  | inactive |  |  |  |
| 25 (≈ 44.4 µM) | 9.6 (≈ 17 µM) | 25 (≈ 44.4 µM) |  | 12.5 (≈ 22.2 µM) | 100 (≈ 177 µM) | COc1cc2c(cc1OC)-c1c(OC)c(OC)cc3c1C(CC2)N(S(=O)(=O)c1cccc(C(F)(F)F)c1)CC3 (stereo not given) |  |  | inactive |  |  |  | ~3 |  |  |
|  | 14.7 (≈ 25.6 µM) |  |  |  | 12.5 (≈ 21.9 µM) | COc1cc2c(cc1OC)-c1c(OC)c(OCc3ccccc3)cc3c1C(CC2)N(S(=O)(=O)c1ccccc1)CC3 (stereo not given) |  |  | inactive | inactive |  | inactive | ~3 |  | inactive |
|  | 21.3 (≈ 118 µM) |  |  |  |  | CC(=O)Oc1ccccc1C(=O)O [ASPIRIN] |  |  |  |  |  |  |  |  |  |
|  | 7 (≈ 10.9 µM) | 6.25 (≈ 9.77 µM) | 6.25 (≈ 9.77 µM) |  | 6.25 (≈ 9.77 µM) | COc1cc2c(cc1OC)-c1c(OC)c(OCc3ccccc3)cc3c1C(CC2)N(S(=O)(=O)c1cccc(C(F)(F)F)c1)CC3 (stereo not given) |  |  |  | inactive | 1 |  |  | 3 | inactive |

Further lines, the compound ahead of its results:

| Compound | MIC (Aspergillus niger [1]) [µg/mL] | IC50 (Plasma [2]) [µg/mL] | MIC (Escherichia coli) [µg/mL] | MIC (Trichoderma reesei [4]) [µg/mL] | MIC (Macrophomina phaseolina) [µg/mL] | MIC (Bacillus subtilis) [µg/mL] | Ratio (Aspergillus niger [3]) | Activity (Bacillus subtilis) | Activity (Trichoderma reesei [4]) | Activity (Macrophomina phaseolina) | Ratio (Trichoderma reesei [5]) | Activity (Escherichia coli) | Ratio (Plasma [6]) | Ratio IC50 (Plasma [6]) | Activity (Aspergillus niger [1]) |
| --- | --- | --- | --- | --- | --- | --- | --- | --- | --- | --- | --- | --- | --- | --- | --- |
| COc1cc2c(cc1OC)-c1c(OCc3ccccc3)c(OC)cc3c1C(CC2)N(S(=O)(=O)c1ccc(C(C)(C)C)cc1)CC3 (stereo not given) | 12.5 (≈ 19.9 µM) | 35 (≈ 55.7 µM) | 6.25 (≈ 9.96 µM) |  |  |  | 1 | inactive | inactive | inactive |  |  |  |  |  |
| COc1cc2c(cc1OC)-c1c(OC)c(OC)cc3c1C(CC2)N(S(=O)(=O)c1cccc(C)c1)CC3 (stereo not given) | 12.5 (≈ 24.5 µM) | 12.7 (≈ 24.8 µM) | 6.25 (≈ 12.3 µM) | 12.5 (≈ 24.5 µM) |  | 25 (≈ 49.1 µM) | 1 |  |  | inactive |  |  | ~3 |  |  |
| COc1cc2c(cc1OC)-c1c(OC)c(OCc3ccccc3)cc3c1C(CC2)N(S(=O)(=O)c1cccc(C)c1)CC3 (stereo not given) |  | 10.5 (≈ 17.9 µM) | 50 (≈ 85.4 µM) | 25 (≈ 42.7 µM) | 50 (≈ 85.4 µM) | 25 (≈ 42.7 µM) |  |  |  |  |  |  |  | >2 | inactive |
| COc1cc2c(cc1OC)-c1c(OC)c(OC)cc3c1C(CC2)N(S(=O)(=O)c1ccc(C(C)(C)C)cc1)CC3 (stereo not given) | 100 (≈ 181 µM) | 36.7 (≈ 66.4 µM) | 3.12 (≈ 5.66 µM) |  | 6.25 (≈ 11.3 µM) | 12.5 (≈ 22.7 µM) |  |  | inactive |  |  |  |  |  |  |
| CC(=O)N1CCN(c2ccc(OCC3COC(Cn4ccnc4)(c4ccc(Cl)cc4Cl)O3)cc2)CC1 (stereo not given) [KETOCONAZOLE] | 12.5 (≈ 23.5 µM) |  |  | 6.25 (≈ 11.8 µM) | 12.5 (≈ 23.5 µM) |  |  |  |  |  |  |  |  |  |  |
| COc1cc2c(cc1OC)-c1c(OCc3ccccc3)c(OC)cc3c1C(CC2)N(S(=O)(=O)c1cccc(C)c1)CC3 (stereo not given) | 12.5 (≈ 21.3 µM) | 12.7 (≈ 21.6 µM) | 3.12 (≈ 5.34 µM) | 12.5 (≈ 21.3 µM) | 25 (≈ 42.7 µM) | 3.12 (≈ 5.34 µM) | 1 |  |  |  |  |  | ~3 |  |  |
| CC1(C)S[C@@H]2[C@H](NC(=O)[C@H](N)c3ccccc3)C(=O)N2[C@H]1C(=O)O [AMPICILLIN] |  |  | 12.5 (≈ 35.8 µM) |  |  | 25 (≈ 71.5 µM) |  |  |  |  |  |  |  |  |  |
| COc1cc2c(cc1OC)-c1c(OCc3ccccc3)c(OC)cc3c1C(CC2)N(S(=O)(=O)c1ccccc1)CC3 (stereo not given) | 6.25 (≈ 10.9 µM) | 12.7 (≈ 22.1 µM) |  |  |  |  |  | inactive | inactive | inactive |  | inactive | ~3 |  |  |
